Assay results gathered from unrelated publications.
Lines come from different studies, so protocols differ.

COc1cccc2c1C(=O)c1c(O)c3c(c(O)c1C2=O)C[C@@](O)(C(=O)CO)C[C@@H]3O[C@H]1C[C@H](N)[C@H](O)[C@H](C)O1  viability (Caco-2; cell growth or viability, MTT; 12.5 µg/mL, 48 h, serum-free): 40.5%
Cc1[nH]c(C(=O)Nc2ccc(C(=O)NCC(=O)O)cc2N2CCN(C(=O)OC(C)(C)C)CC2)c(Cl)c1Cl  MIC (Klebsiella pneumoniae; microbial growth, broth dilution; ATCC700603): > 32 µg/mL
C[C@@H]1CC[C@@H]([C@](C)(O)CNCc2cccc(F)c2)[C@H](OCc2ccccc2)C1  inhibition (A2780; cell growth or viability, MTT; 10 µM, 72 h): 30.6%
CO[C@@H]1[C@@H](OC(N)=O)[C@@H](O)[C@H](Oc2ccc3c(O)c(NC(=O)c4ccc(O)c(CC=C(C)C)c4)c(=O)oc3c2C)OC1(C)C  MIC (Klebsiella pneumoniae; microbial growth, broth dilution; ATCC10031): 0.5 µg/mL
COc1ccc(COC[C@@](O)(CNCc2ccccc2)[C@@H]2CC[C@@H](C)C[C@H]2OCc2ccc(OC)cc2)cc1  inhibition (A2780; cell growth or viability, MTT; 30 µM, 72 h): 100%
CC(=O)Nc1ccc(Oc2ccc(C(=O)C(Cl)Cl)cc2[N+](=O)[O-])cc1Cl  inhibition (NCI-H1650; cell growth or viability, MTT; 2.5 µM): 77.8%
COc1ccc(CNC[C@](O)(COCc2ccc(OC)cc2)[C@@H]2CC[C@@H](C)C[C@H]2OCc2ccc(OC)cc2)cc1  inhibition (A2780; cell growth or viability, MTT; 10 µM, 72 h): 98.7%
Cc1[nH]c(C(=O)Nc2ccc(C(=O)NCC(=O)O)cc2N2CC[C@@H](NC(=O)OC(C)(C)C)C2)c(Cl)c1Cl  MIC (Klebsiella pneumoniae; microbial growth, broth dilution; ATCC700603): > 32 µg/mL
COc1ccc(CNC[C@](O)(COCc2ccc(F)cc2)[C@@H]2CC[C@@H](C)C[C@H]2OCc2ccc(F)cc2)cc1  inhibition (A2780; cell growth or viability, MTT; 10 µM, 72 h): 93.8%
C=C(F)C(=O)N1CCN(c2nc(OC[C@@H]3CCCN3C)nc3c2CCN(c2cccc4cccc(Cl)c24)C3)C[C@@H]1CC#N  IC50 (NCI-H2122; cell growth or viability, ATP luminescence): 0.192 µM
C[C@@H]1CC[C@@H]([C@](C)(O)CNCc2cccc3ccccc23)[C@H](OCc2ccccc2)C1  inhibition (A2780; cell growth or viability, MTT; 30 µM, 72 h): 94.2%
Cl.N[C@@H]1CCN(c2cc(C(=O)NCC(=O)O)ccc2NC(=O)c2cc(Br)c(Br)[nH]2)C1  MIC (Klebsiella pneumoniae; microbial growth, broth dilution; ATCC700603): > 32 µg/mL
CN[C@H](CC(C)C)C(=O)N[C@H]1C(=O)N[C@@H](CC(N)=O)C(=O)N[C@H]2C(=O)N[C@H]3C(=O)N[C@H](C(=O)N[C@H](C(=O)O)c4cc(O)cc(O)c4-c4cc3ccc4O)[C@H](O)c3ccc(c(Cl)c3)Oc3cc2cc(c3O[C@@H]2O[C@H](CO)[C@@H](O)[C@H](O)[C@H]2O[C@H]2C[C@](C)(N)[C@H](O)[C@H](C)O2)Oc2ccc(cc2Cl)[C@H]1O  MIC (Streptococcus pneumoniae; microbial growth; ATCC49619): 0.25 µM
NC(=O)c1ccc(Oc2ccc(C(=O)C(Cl)Cl)cc2[N+](=O)[O-])cc1  inhibition (NCI-H1650; cell growth or viability, MTT; 2.5 µM): 59.3%
C=CC(=O)NC1CCN(c2ncc3ncnc(Nc4ccc(Oc5ccc6c(c5)ncn6C)c(C)c4)c3n2)CC1  EC50 (LS180; cell growth or viability): 5.48 µM
